Results collected from several papers.
Compare with care: the assays were run in different laboratories.
ALK L1196M: ALK tyrosine kinase receptor (ALK, Homo sapiens, UniProt Q9UM73, L1196M)
ALK: ALK tyrosine kinase receptor (ALK, Homo sapiens, UniProt Q9UM73)
ALK C1156Y: ALK tyrosine kinase receptor (ALK, Homo sapiens, UniProt Q9UM73, C1156Y)

For COc1cc(-c2cn(C3CCc4c(F)cccc4N(CC(F)(F)F)C3=O)nn2)ccc1-n1cnc(C)c1 (stereo not shown), the remaining binding was 100% (ALK L1196M; cell-free assay; competition with immobilised ligand; 1 µM).
With CNCc1ccc(-c2cc(-c3nc(-c4ccc(S(=O)(=O)C(C)C)cc4)cnc3N)on2)cc1 the inhibition was 2% (ALK; enzyme activity; inhibitor; 0.4 µM).
CCN(CC)CCNC(=O)c1c(C)[nH]c(/C=C2\C(=O)Nc3ccc(F)cc32)c1C has a remaining activity of 27% (ALK; enzyme activity; inhibitor; 1 µM).
For Cc1ccc(NC(=O)c2ccc(CN3CCN(C)CC3)cc2)cc1Nc1nc(-c2cccnc2)cs1, the remaining signal was 103% (ALK; cell-free assay; 0.5 µM).
The remaining activity of CC(C)(O)[C@H]1CC[C@H](Nc2ccc3ncc(-c4cccc(C(F)(F)F)c4)n3n2)CC1 is reported as 57% (ALK; enzyme activity; inhibitor; 1 µM).
With CC(C)c1ccc(NC(=O)c2cccs2)c(-c2nc3ccccc3[nH]c2=O)c1 the activity vs control was 92% (ALK; enzyme activity; inhibitor; 1 µM).
N#CC1(c2ccccn2)CCN(Cc2cc(C(=O)N3CCCC3)c(=O)n3ccccc23)CC1 gave a remaining binding of 100% (ALK; cell-free assay; competition with immobilised ligand; 1 µM).
CC/C(=N\NC(=O)NCc1cccc(O)c1)c1ccc(O)c(C)c1O gave an inhibition of 4.8% (ALK tyrosine kinase receptor (ALK, Homo sapiens, UniProt Q9UM73, R1275Q); enzyme activity; inhibitor; 0.1 µM).
The remaining signal of Cc1ccc(C(=O)Nc2ccc(CN3CCN(C)CC3)c(C(F)(F)F)c2)cc1C#Cc1cnc2cccnn12 is reported as 81% (ALK; cell-free assay; 23.5 nM).
Nc1ncnc2occ(-c3ccc(NC(=O)Nc4cc(C(F)(F)F)ccc4F)cc3)c12 gave a remaining signal of 1.8% (ALK L1196M; cell-free assay; 20 µM).
For F[C@@H]1CCN(c2nccc(-c3cnn4ncccc34)n2)C1, the remaining binding was 100% (ALK L1196M; binding; 1 µM).
The remaining signal of Cc1ccc(NC(=O)c2ccc(C)c(C(F)(F)F)c2)cc1C#Cc1nn(C2CCC(O)CC2)c2ncnc(N)c12 (stereo not shown) is reported as 92% (ALK; cell-free assay; 10 µM).
The remaining signal of N#CCCc1ccc2c(c1)-c1[nH]c3ccc([N+](=O)[O-])cc3c1CC(=O)N2 is reported as 78.8% (ALK; cell-free assay; 0.5 µM).
The remaining binding of CCCOc1ccc([C@@H]2[C@@H](C(=O)O)[C@H](c3ccc4c(c3)OCO4)CN2CC(=O)Nc2c(CC)cccc2CC)cc1 is reported as 78% (ALK L1196M; cell-free assay; competition with immobilised ligand; 1 µM).
For COc1ccnn2ncc(-c3ccnc(N(C)C)n3)c12, the remaining binding was 100% (ALK C1156Y; binding; 1 µM).
For Cc1nc(N2CC[C@@H](O)C2)ncc1-c1cc(C(F)(F)F)cc2[nH]ncc12, the remaining binding was 81% (ALK; cell-free assay; competition with immobilised ligand; 1 µM).
The inhibition of CCCS(=O)(=O)Nc1ccc(F)c(C(=O)c2c[nH]c3ncc(-c4ccc(Cl)cc4)cc23)c1F is reported as less than 10% (ALK; enzyme activity; inhibitor; 1 µM).
For c1cnn2ncc(-c3ccnc(N4CCC45COC5)n3)c2c1, the remaining binding was 40% (ALK L1196M; binding; 1 µM).
With Cc1[nH]c(/C=C2\C(=O)Nc3ccc(F)cc32)c(C)c1C(=O)N[C@H]1CCN(C(=O)N(C)C)C1 the remaining activity was 73% (ALK; enzyme activity; inhibitor; 1 µM).
With COc1ccc2c(c1)O[C@@H](c1ccc(OC)c(OC)c1)C[C@H]2NC(=O)C1(c2ccc3c(c2)OC(F)(F)O3)CC1 the remaining binding was 100% (ALK; cell-free assay; competition with immobilised ligand; 1 µM).
With C=CC(=O)Nc1cc(Nc2nccc(Nc3cc(Cl)c(F)cc3C(C)(C)O)n2)c(OC)cc1N1CC[C@@H](N(C)C)C1 the inhibition was 86% (ALK; enzyme activity; inhibitor; 1 µM).
For O=C1Nc2ccc(Cl)cc2C1=Cc1cc(Cl)c(O)c(Cl)c1, the remaining signal was 65.8% (ALK; cell-free assay; 0.5 µM).
Cc1ccc(Nc2nccc(N(C)c3ccc4c(C)n(C)nc4c3)n2)cc1S(N)(=O)=O has an inhibition of 1% (ALK; enzyme activity; inhibitor; 0.3 µM).
CS(=O)(=O)Nc1cccc(-c2csc(NC(=O)CSc3nc4nccnc4c(=O)n3CCc3ccccc3)n2)c1 gave an inhibition of 9% (ALK; enzyme activity; inhibitor; 10 µM).
Cc1cc(NC(=O)c2cccc3cc(-c4cccc5[nH]nc(N)c45)ccc23)ccc1F has an activity vs control of 140% (ALK; enzyme activity; inhibitor; 0.1 µM).
O=C(NCc1ncc(C(F)(F)F)cc1Cl)c1ccc2c(c1)C1(CCS(=O)(=O)CC1)[C@@H](C1CC1)N2S(=O)(=O)c1ccc(F)cc1 gave a remaining binding of 100% (ALK C1156Y; cell-free assay; competition with immobilised ligand; 1 µM).
With Cc1sc(C(=O)NC2COC2)cc1-n1cc(NC(=O)Nc2c(F)cccc2Cl)cn1 the remaining activity was 100% (ALK; enzyme activity; inhibitor; 10 µM).
CN(CCCC(F)(F)F)c1nccc(-c2cnn3ncccc23)n1 has a remaining binding of 100% (ALK C1156Y; binding; 1 µM).
The inhibition of COc1cc2ncnc(Nc3ccc(Oc4ccccc4)cc3C)c2cc1OC is reported as -2% (ALK; enzyme activity; inhibitor; 1 µM).
The inhibition of CNC(=O)c1cc(Oc2ccc(NC(=O)Nc3ccc(Cl)c(C(F)(F)F)c3)cc2)ccn1 is reported as -16% (ALK; enzyme activity; inhibitor; 0.3 µM).
C[C@@H]1CCN(c2nccc(-c3cnn4ncccc34)n2)C1 has a remaining binding of 81% (ALK; binding; 1 µM).
The remaining activity of Cc1cnc(NC2CCOCC2)nc1-n1cnc(C(=O)NC(CN)c2cc(F)cc(Cl)c2)c1 (stereo not shown) is reported as 122% (ALK; enzyme activity; inhibitor; radiometric; 1 µM).
For N[C@H]1CCN(c2nccc(-c3cnn4ncccc34)n2)C1, the remaining binding was 85% (ALK; binding; 1 µM).
With CCCCN(CCCC)C(=O)CN1C[C@H](c2cc(OC)c3c(c2)OCO3)[C@@H](C(=O)O)[C@@H]1CC(C)(C)CCC the remaining binding was 100% (ALK L1196M; cell-free assay; competition with immobilised ligand; 1 µM).
The remaining binding of CN(C)c1ncc(F)c(-c2cnn3ncccc23)n1 is reported as 59% (ALK L1196M; binding; 1 µM).
CNC(=O)Nc1ccc2c(c1)[C@@]1(CC2)OC(=O)N(CC(=O)N(Cc2ccc(F)cc2)[C@@H](C)C(F)(F)F)C1=O has a remaining binding of 77% (ALK; cell-free assay; competition with immobilised ligand; 1 µM).
For CCCOc1ccc(OC)c(F)c1C(=O)c1ccc(C(=O)N[C@@H]2CNC[C@H]2NC(=O)c2ccc3[nH]ncc3c2)cc1, the remaining activity was 47% (ALK; enzyme activity; inhibitor; 10 µM).
